Experiments:
[1] = Critical micelle concentration; format: physicochemical; details: self-assembly / aggregation (Figures S2, S16)
[2] = test system: alkaline phosphatase (ALP); details: incubated with ALP (0.1 U/mL) for about 16 minutes (Figure S15)
[3] = test system: Golgi of HeLa cells; assay: Golgi accumulation; format: cell-based; details: pS1 10 μM, from 1 minute to 8 minutes of incubation
Outline: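 HeLa cells first transfected 24 h with CellLight Golgi-RFP to mark the Golgi. They were then given the NBD-labelled thiophosphopeptide test compound at 10 μM and imaged live by confocal microscopy 1, 4 and 8 min after addition. Golgi-localised green (NBD) fluorescence was compared with the red Golgi-RFP signal, and the RFP stain was checked for bleed-through into the green channel.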

| SMILES | critical micelle concentration (CMC) [1] [µM] | conversion ratio to dephosphorylated product [2] | enhancement of fluorescence intensity at the Golgi [3] |
| --- | --- | --- | --- |
| O=C(Cc1ccc2ccccc2c1)N[C@H](Cc1ccccc1)C(=O)N[C@H](Cc1ccccc1)C(=O)NCCSP(=O)(O)O [pS2] | 9.5 | nearly fully converted |  |
| O=C(CCNc1ccc([N+](=O)[O-])c2nonc12)N[C@H](Cc1ccccc1)C(=O)N[C@H](Cc1ccccc1)C(=O)NCCSP(=O)(O)O [pS1] | 6.0 |  | about 7 times |
